Compound activity: PubChem BioAssay, Johns Hopkins Ion Channel Center
Rows were chosen to be rich in hits. Some 3.5% of all compounds tested hit in one or more screens of this group.
RGS4 inh: human RGS4 inhibition. AID 463165. B-score at 10 µM. HEK293 M3R/RGS4 inducible, Fluo-4 calcium flux; stronger effect = higher value; triggered by carbachol at its EC20. P49798. actives 0.45% (n = 310,000);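 active means B-score, a plate-corrected calcium signal, over three deviations above library mean, with baseline fluorescence within five deviations of library mean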;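 further: RGS4 expression induced by doxycycline in cells with stable M3 receptor; B-score is computed from the integrated fluorescence ratio over baseline after carbachol; higher B-score means a larger calcium signal and so more RGS4 inhibition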
Target sequence (P49798 whole entry, looked up): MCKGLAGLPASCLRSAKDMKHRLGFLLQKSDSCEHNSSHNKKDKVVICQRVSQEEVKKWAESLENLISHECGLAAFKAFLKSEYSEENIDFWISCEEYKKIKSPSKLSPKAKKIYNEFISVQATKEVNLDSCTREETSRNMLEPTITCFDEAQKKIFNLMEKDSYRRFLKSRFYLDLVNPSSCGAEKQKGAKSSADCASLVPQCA
MrgX1 allo act: allosterically activates human MrgX1 receptor signaling; MrgX1-HEK293, Fluo-4 calcium flux, FDSS; stronger effect = higher value; B-score at 10 µM; actives 0.63% (n = 310,000); AID 588675;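 active means plate-corrected calcium response at least 3 library SD above typical, normal starting fluorescence, not activating the receptor alone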;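 further: compound read alongside a low EC10 to EC30 dose of BAM8-22 agonist; peak minus trough fluorescence over baseline measured at the second addition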
Target sequence (Q96LB2 whole entry, looked up): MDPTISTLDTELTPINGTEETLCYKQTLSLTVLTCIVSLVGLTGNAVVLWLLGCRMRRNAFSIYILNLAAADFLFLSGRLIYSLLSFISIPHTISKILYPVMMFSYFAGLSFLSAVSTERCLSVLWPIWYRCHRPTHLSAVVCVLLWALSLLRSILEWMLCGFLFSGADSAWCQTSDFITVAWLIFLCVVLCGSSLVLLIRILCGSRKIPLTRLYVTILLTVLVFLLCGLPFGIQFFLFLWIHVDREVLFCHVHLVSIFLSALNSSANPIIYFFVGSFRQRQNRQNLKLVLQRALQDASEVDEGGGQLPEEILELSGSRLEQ
MrgX1 antag: human MrgX1 receptor antagonism, primary screen; MRGX1-HEK293 calcium flux, Fluo-4, BAM8-22 antagonism; stronger effect = lower value; B-score at 10 µM; actives 1.3% (n = 310,000);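 active means calcium-response B-score plate-corrected more than 3 library SD below zero, starting fluorescence within 5 deviations, no agonist response on first addition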;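 further: peak minus trough fluorescence over baseline after final BAM8-22 challenge near maximal dose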
RGS4 pot: potentiators or activators of RGS4. HEK293 M3R/inducible RGS4, carbachol calcium flux Fluo4; stronger effect = lower value. B-score at 10 µM. actives 0.92% (n = 310,000). AID 463111;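 active means B-score of the integrated calcium signal more than 4 SD below the library mean, with starting fluorescence not abnormally high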;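 further: negative B-score means reduced calcium response which marks RGS4 activation or potentiation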
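Test system: HEK293 cells with stable M3R and inducible RGS4; also added: carbachol at ECmax as muscarinic agonist stimulus; schedule: dye loading 30 min 37 °C, buffer rest 30 min RT; technique: kinetic calcium fluorescence imaging with Fluo4-AM dye, 2 µM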
MrgX1 ag: activates human MrgX1 receptor signaling. MrgX1-HEK293 cells, Fluo-4 calcium fluorescence, agonist mode; stronger effect = higher value. actives 0.44% (n = 310,000). AID 588627. B-score at 10 µM. Q96LB2;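 active means calcium response B-score plate-corrected fluorescence ratio at least 3 library SD, with starting fluorescence B-score inside 5 SD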
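Material – MrgX1-expressing HEK293 cells · Input – 15,000 cells seeded per well · Dosing – compound as first of three additions · Times – overnight seeding, then 1 h dark dye loading · Measured by – kinetic Fluo-4 NW fluorescence of intracellular calcium · Read-out – B-scored fluorescence response ratio · Benchmarks – positive and negative control wells on each plate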
Starred values were filed as active, the others as inactive; i = inactive; . = no result shown.

SMILES	RGS4 inh	MrgX1 allo act	MrgX1 antag	RGS4 pot	MrgX1 ag
COc1ccccc1NC1=C(Cl)C(=O)N(c2ccccc2)C1=O	i	11*	i	i	i
CCCCCCOc1ccc(N2C(=O)CC(SC(=NCC)NCC)C2=O)cc1 (stereo unspecified)	i	i	i	i	i
COc1ccc(S(=O)(=O)n2[nH]c(=O)c(CCO)c2C)c([N+](=O)[O-])c1	i	7.9*	i	i	i
Oc1ccc(Cl)cc1/C=C/c1ccc2cccc(O)c2n1	i	.	.	i	.
O=S(Cc1cc(Sc2ccccc2)nc(-c2ccccc2)n1)c1ccccc1 (stereo unspecified)	i	10*	i	i	i
Cc1ccc2c(c1)c1c(n2C)C(C(N)=O)CCC1 (stereo unspecified)	i	i	i	i	i
Cc1ncc(CO)c(/C=N/NC(=O)c2ccc(Br)cc2)c1O	8.4*	i	i	i	i
Cc1cc(C)c2sc(N(CCCN(C)C)C(=O)c3ccc(S(=O)(=O)N4CCCc5ccccc54)cc3)nc2c1	i	i	i	i	i
Cc1nn(C)c(C(=O)N/N=C/c2cccnc2)c1Br	i	i	i	i	i
Cc1ccccc1-n1c(=O)c2c(n3cnnc13)-c1ccccc1CC21CCCCC1	i	i	i	i	i
CCn1c(Cc2cccs2)nnc1SCC(=O)Nc1ccc(OC)c(OC)c1	i	i	-4.7*	i	i
O=S(=O)(c1ccc(Br)cc1)N1CCCN(Cc2ccccc2F)CC1	i	i	i	-7.4*	i
Cc1ccc(-n2nnnc2-c2cccs2)cc1[N+](=O)[O-]	i	i	i	-7.4*	i
Cc1nc2ccsc2c(=O)n1-c1ccc(Cl)cc1	i	i	i	i	i
Oc1ccc(N=C/C=C/c2ccc(Br)cc2)cc1-c1nc2ccccc2s1	6.2*	i	i	i	i
CN(C)c1ccc(/C=C(\C#N)C(=O)c2ccccc2)cc1	i	i	-6.3*	i	i
CN(C(=O)/C=C/c1ccc2c(c1)OCO2)c1ccccc1	i	9.1*	i	i	i
Cn1cnc([N+](=O)[O-])c1Sc1ncccc1N	i	i	-7.2*	i	i
O=[N+]([O-])c1cccc(S(=O)(=O)[N-]c2nc3ccccc3nc2-n2cc[n+](Cc3ccccc3)c2)c1	i	i	i	i	i
CN1CCN(/N=C/c2ccc(N(c3ccccc3)c3ccccc3)cc2)CC1	i	i	i	-7.8*	i
CCN1CCN(C(=O)/C(C#N)=C/c2ccc(OC(F)F)cc2)CC1	i	i	i	i	i
CCSc1nnc2c(n1)[nH]c1c(C)cccc12	i	i	i	i	i
O=C(N/C(=C\c1cccnc1)C(=O)N1CCOCC1)c1ccco1	i	i	-5*	i	i
O=C1NC(=S)S/C1=C\c1ccc2ccccc2c1	i	i	-4.9*	i	i
CCCN1CCN(CCCNC(=O)c2ccc(CS(=O)c3ccc(OC)cc3)o2)CC1 (stereo unspecified)	i	i	i	i	i
SMILES	RGS4 inh	MrgX1 allo act	MrgX1 antag	RGS4 pot	MrgX1 ag
CN(C)S(=O)(=O)N(CC(=O)NCCSCc1ccc(Cl)cc1)c1ccccc1	i	i	-7.8*	i	i
CCOC1=C/C(=C/c2c(N)n3nc(CC(=O)N4CCCC4)sc3nc2=O)C=CC1=O	i	i	i	i	31*
O=C(c1ccco1)N1CCN(Cc2cc(=O)c(OCc3ccccc3)co2)CC1	i	i	-5.3*	i	i
COc1ccc(CSC(=N)N)cc1[N+](=O)[O-]	i	i	i	i	39*
CC1CCN(S(=O)(=O)c2c[nH]c(=O)[nH]c2=O)CC1	i	i	i	i	i
CCOc1ccc(NC(=O)CN(C)C(=O)c2cn(-c3ccc(F)cc3)nc2-c2cccc(OC)c2)cc1OCC	i	i	i	-7.2*	i
COCc1cc(C)nc(SCc2ccc(Cl)cc2)c1C#N	i	i	i	-7.6*	i
COc1ccccc1Oc1ccc(S(=O)(=O)N2CCCC2)cc1	i	i	-6.1*	i	i
COc1ccc(/C=N/NC(=O)CCn2cnc(-c3ccccc3)c2-c2ccccc2)cc1OC	i	i	-5.6*	i	i
CNC(=O)/C(C#N)=C/c1ccc(-c2ccc(OC)cc2[N+](=O)[O-])o1	i	i	-5.2*	i	i
O=C(Nc1ccc(Cl)c(Cl)c1)Nc1ccc(Br)cc1F	i	i	-5.2*	i	i
CC1CCCN(C(=O)Cc2cn(Cc3cccc(Cl)c3)c3ccccc23)C1 (stereo unspecified)	i	i	i	-7.4*	i
O=C(COC(=O)c1ccc(S(=O)(=O)Nc2ccccc2)cc1)NCCC1=CCCCC1	i	i	i	i	i
CCOC(=O)N1CCN(C(=O)CSCC(=O)Nc2nc(-c3ccc(-c4ccccc4)cc3)cs2)CC1	i	i	-6.4*	i	i
Cc1ccc(/C=C2/C(=N)N3N=C(CC(=O)N4CCCC4)SC3=NC2=O)cc1	i	i	i	i	i
Cc1cc(NC(=O)CSCC(=O)OC(C)C(=O)c2cc(C)c(C)cc2C)no1 (stereo unspecified)	i	i	i	i	i
CN(Cc1ccccc1)Cc1c[nH]c2ccccc12	i	i	i	i	i
COc1cc(C(CC(=O)Nc2cc(C)ccn2)N2Cc3ccccc3C2=O)cc(OC)c1OC (stereo unspecified)	i	i	i	i	i
COC(=O)c1cc2nc(-c3ccccc3)cc(C)n2n1	i	i	i	i	i
O=C(O)CCC(NC(=O)C1CCCN1C(=O)OCc1ccccc1)C(=O)O (stereo unspecified)	i	i	-6.4*	i	i
Cc1ccccc1-n1ncc2c1CC(C)(C)CC2NC(=O)c1ccncc1 (stereo unspecified)	i	i	i	i	i
O=S1(=O)CCOCCCN1Cc1ccccc1Br	i	i	i	i	i
C/C=C/c1ccc(OCC(=O)N2CCc3cc(OC)c(OC)cc3C2)c(OC)c1	i	i	i	i	i
Cc1cccc(N2CCN(C(=O)c3ccc4nc(-c5ccco5)c(-c5ccco5)nc4c3)CC2C)c1 (stereo unspecified)	i	i	-7.6*	i	i
